Measured values: ChEMBL document CHEMBL3244142, “Antifungal properties of 2-bromo-3-fluorosuccinic acid esters and related compounds” (1977)
≈ marks a conversion by molar mass, not a printed value. Where a name gives a salt, the structure may show the parent alone. Calls of active or inactive are those of the source. The rule behind the calls is not given here.

Assays:
Aspergillus niger [1] = assay: Antifungal activity against Aspergillus niger ATCC 1004 at <100 ug/ml at pH 5.6 after 5 days in presence of 10% beef serum; assay type: functional, organism-based
Method in brief: (§1)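 Agar-dilution MIC in Sabouraud dextrose agar at pH 5.6 or 7.0, with or without 10% beef serum. Plates were incubated at 28 °C for 5 days. MIC is the lowest concentration (µg/mL) giving 100% inhibition. Steps were 1 µg/mL up to 10, 2 µg/mL from 10–20, and 10 µg/mL from 20–100; 100 µg/mL was the top level, and no inhibition there is scored as >100.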

Aspergillus niger [2] = assay: Antifungal activity against Aspergillus niger ATCC 1004 at <100 ug/ml at pH 7 after 5 days in absence of 10% beef serum; assay type: functional, organism-based; method in brief: as §1
Aspergillus niger [3] = assay: Antifungal activity against Aspergillus niger ATCC 1004 at <100 ug/ml at pH 7 after 5 days in presence of 10% beef serum; assay type: functional, organism-based; method in brief: as §1
[4] = test system: Trichophyton mentagrophytes; assay: Antifungal activity against Trichophyton mentagrophytes ATCC 9129 at pH 5.6 after 5 days in absence of 10% beef serum; assay type: functional; conditions: Trichophyton mentagrophytes, ATCC 9129, 120 h; read-out: MIC; method in brief: as §1
[5] = test system: Trichophyton mentagrophytes; assay: Antifungal activity against Trichophyton mentagrophytes ATCC 9129 at pH 5.6 after 5 days in presence of 10% beef serum; assay type: functional; conditions: Trichophyton mentagrophytes, ATCC 9129, 120 h; read-out: MIC; method in brief: as §1
[6] = test system: Trichophyton mentagrophytes; assay: Antifungal activity against Trichophyton mentagrophytes ATCC 9129 at pH 7 after 5 days in absence of 10% beef serum; assay type: functional; conditions: Trichophyton mentagrophytes, ATCC 9129, 120 h; read-out: MIC; method in brief: as §1
[7] = test system: Trichophyton mentagrophytes; assay: Antifungal activity against Trichophyton mentagrophytes ATCC 9129 at pH 7 after 5 days in presence of 10% beef serum; assay type: functional; conditions: Trichophyton mentagrophytes, ATCC 9129, 120 h; read-out: MIC; method in brief: as §1
Aspergillus niger [8] = assay: Antifungal activity against Aspergillus niger ATCC 1004 at <100 ug/ml at pH 5.6 after 5 days in absence of 10% beef serum; assay type: functional, organism-based; method in brief: as §1
Mucor mucedo [9] = assay: Antifungal activity against Mucor mucedo ATCC 7941 at pH 7 after 20 h in absence of 10% beef serum; conditions: ATCC 7941, 20 h
Mucor mucedo [10] = assay: Antifungal activity against Mucor mucedo ATCC 7941 at pH 7 after 20 h in presence of 10% beef serum; conditions: ATCC 7941, 20 h
Mucor mucedo [11] = assay: Antifungal activity against Mucor mucedo ATCC 7941 at pH 5.6 after 20 h in presence of 10% beef serum; conditions: ATCC 7941, 20 h
Candida albicans [12] = assay: Antifungal activity against Candida albicans ATCC 10231 at pH 7 after 20 h in absence of 10% beef serum; conditions: ATCC 10231, 20 h
Candida albicans [13] = assay: Antifungal activity against Candida albicans ATCC 10231 at pH 7 after 20 h in presence of 10% beef serum; conditions: ATCC 10231, 20 h
Candida albicans [14] = assay: Antifungal activity against Candida albicans ATCC 10231 at pH 5.6 after 20 h in absence of 10% beef serum; conditions: ATCC 10231, 20 h
Candida albicans [15] = assay: Antifungal activity against Candida albicans ATCC 10231 at pH 5.6 after 20 h in presence of 10% beef serum; conditions: ATCC 10231, 20 h
Mucor mucedo [16] = assay: Antifungal activity against Mucor mucedo ATCC 7941 at <100 ug/ml at pH 7 after 20 h in absence of 10% beef serum
Mucor mucedo [17] = assay: Antifungal activity against Mucor mucedo ATCC 7941 at <100 ug/ml at pH 7 after 20 h in presence of 10% beef serum
Mucor mucedo [18] = assay: Antifungal activity against Mucor mucedo ATCC 7941 at <100 ug/ml at pH 5.6 after 20 h in absence of 10% beef serum
Mucor mucedo [19] = assay: Antifungal activity against Mucor mucedo ATCC 7941 at <100 ug/ml at pH 5.6 after 20 h in presence of 10% beef serum
Candida albicans [20] = assay: Antifungal activity against Candida albicans ATCC 10231 at <100 ug/ml at pH 7 after 20 h in absence of 10% beef serum
Candida albicans [21] = assay: Antifungal activity against Candida albicans ATCC 10231 at <100 ug/ml at pH 7 after 20 h in presence of 10% beef serum
Candida albicans [22] = assay: Antifungal activity against Candida albicans ATCC 10231 at <100 ug/ml at pH 5.6 after 20 h in absence of 10% beef serum
Candida albicans [23] = assay: Antifungal activity against Candida albicans ATCC 10231 at <100 ug/ml at pH 5.6 after 20 h in presence of 10% beef serum
[24] = test system: Trichophyton mentagrophytes; assay: Antifungal activity against Trichophyton mentagrophytes ATCC 9129 at <100 ug/ml at pH 7 after 5 days in presence of 10% beef serum; assay type: functional, organism-based; method in brief: as §1
Aspergillus niger [25] = assay: Antifungal activity against Aspergillus niger ATCC 1004 at pH 5.6 after 5 days in presence of 10% beef serum; assay type: functional; conditions: Aspergillus niger, ATCC 1004, 120 h; read-out: MIC; method in brief: as §1
Aspergillus niger [26] = assay: Antifungal activity against Aspergillus niger ATCC 1004 at pH 7 after 5 days in absence of 10% beef serum; assay type: functional; conditions: Aspergillus niger, ATCC 1004, 120 h; read-out: MIC; method in brief: as §1
Aspergillus niger [27] = assay: Antifungal activity against Aspergillus niger ATCC 1004 at pH 5.6 after 5 days in absence of 10% beef serum; assay type: functional; conditions: Aspergillus niger, ATCC 1004, 120 h; read-out: MIC; method in brief: as §1
Mucor mucedo [28] = assay: Antifungal activity against Mucor mucedo ATCC 7941 at pH 5.6 after 20 h in absence of 10% beef serum; conditions: ATCC 7941, 20 h

| SMILES | inhibition (Aspergillus niger [1]) | inhibition (Aspergillus niger [2]) | inhibition (Aspergillus niger [3]) | MIC [4] | MIC [5] | MIC [6] | MIC [7] | inhibition (Aspergillus niger [8]) | MIC (Mucor mucedo [9]) | MIC (Mucor mucedo [11]) | MIC (Candida albicans [12]) | MIC (Candida albicans [14]) | inhibition (Mucor mucedo [16]) | inhibition (Mucor mucedo [17]) | inhibition (Mucor mucedo [18]) | inhibition (Mucor mucedo [19]) | inhibition (Candida albicans [20]) | inhibition (Candida albicans [21]) | inhibition (Candida albicans [22]) | inhibition (Candida albicans [23]) | further results |
| --- | --- | --- | --- | --- | --- | --- | --- | --- | --- | --- | --- | --- | --- | --- | --- | --- | --- | --- | --- | --- | --- |
| CCCCOC(=O)[C@@H](F)[C@@H](Br)C(=O)OCCCC (relative stereo) | inactive | inactive | inactive | 3 µg/mL (≈ 9.17 µM) | 20 µg/mL | 4 µg/mL (≈ 12.2 µM) | 30 µg/mL | inactive | 20 µg/mL (≈ 61.1 µM) | 30 µg/mL | 40 µg/mL (≈ 122 µM) | 9 µg/mL (≈ 27.5 µM) |  |  |  |  |  |  |  |  | MIC (Mucor mucedo [10]): 50 µg/mL; MIC (Candida albicans [13]): 50 µg/mL; MIC (Candida albicans [15]): 20 µg/mL |
| CCOC(=O)/C=C\C(=O)OCC [DIETHYL MALEATE] | inactive | inactive | inactive | 50 µg/mL | 60 µg/mL | 90 µg/mL | 100 µg/mL | inactive |  |  |  |  | inactive | inactive | inactive | inactive | inactive | inactive | inactive | inactive |  |
| CCCCOC(=O)/C=C/C(=O)OCCCC | inactive | inactive | inactive | 7 µg/mL (≈ 30.7 µM) | 60 µg/mL | 30 µg/mL (≈ 131 µM) |  | inactive |  |  |  |  | inactive | inactive | inactive | inactive | inactive | inactive | inactive | inactive | inhibition [24]: inactive |
| COC(=O)C(Br)CF (stereo not drawn) | inactive | inactive | inactive | 50 µg/mL (≈ 270 µM) | 100 µg/mL | 100 µg/mL (≈ 541 µM) |  | inactive | 9 µg/mL (≈ 48.7 µM) | 18 µg/mL |  |  |  |  |  |  | inactive | inactive | inactive | inactive | inhibition [24]: inactive; MIC (Mucor mucedo [10]): 30 µg/mL |
| CCCOC(=O)[C@H](F)[C@@H](Br)C(=O)OCCC (relative stereo) |  |  | inactive | < 1 µg/mL | 12 µg/mL | 2 µg/mL (≈ 6.69 µM) | 16 µg/mL |  | 5 µg/mL (≈ 16.7 µM) | 18 µg/mL | 4 µg/mL (≈ 13.4 µM) | 3 µg/mL (≈ 10 µM) |  |  |  |  |  |  |  |  | MIC (Aspergillus niger [25]): 40 µg/mL; MIC (Aspergillus niger [26]): 40 µg/mL (≈ 134 µM); MIC (Aspergillus niger [27]): 30 µg/mL (≈ 100 µM); MIC (Mucor mucedo [10]): 20 µg/mL; MIC (Candida albicans [13]): 16 µg/mL; MIC (Candida albicans [15]): 16 µg/mL |
| COC(=O)/C=C(/F)C(=O)OC | inactive | inactive | inactive | 6 µg/mL (≈ 37 µM) | 8 µg/mL | 50 µg/mL (≈ 308 µM) |  | inactive | 40 µg/mL (≈ 247 µM) | 20 µg/mL |  |  |  | inactive |  |  | inactive | inactive | inactive | inactive | inhibition [24]: inactive; MIC (Mucor mucedo [28]): 14 µg/mL (≈ 86.4 µM) |
| CCCCCOC(=O)/C=C\C(=O)OCCCCC | inactive | inactive | inactive | 10 µg/mL (≈ 39 µM) | 50 µg/mL | 30 µg/mL (≈ 117 µM) | 60 µg/mL | inactive |  |  |  |  | inactive | inactive | inactive | inactive | inactive | inactive | inactive | inactive |  |
| CCCCOC(=O)[C@H](F)[C@@H](Br)C(=O)OCCCC (relative stereo) | inactive | inactive | inactive | < 1 µg/mL | 30 µg/mL | 30 µg/mL (≈ 91.7 µM) | 50 µg/mL | inactive | 14 µg/mL (≈ 42.8 µM) | 80 µg/mL | 30 µg/mL (≈ 91.7 µM) | 20 µg/mL (≈ 61.1 µM) |  | inactive |  |  |  |  |  |  | MIC (Candida albicans [13]): 90 µg/mL; MIC (Candida albicans [15]): 80 µg/mL |
| CCCOC(=O)/C=C/C(=O)OCCC | inactive | inactive | inactive | 6 µg/mL (≈ 30 µM) | 50 µg/mL | 30 µg/mL (≈ 150 µM) |  | inactive | 70 µg/mL (≈ 350 µM) |  | 70 µg/mL (≈ 350 µM) | 70 µg/mL (≈ 350 µM) |  | inactive |  | inactive |  | inactive |  | inactive | inhibition [24]: inactive; MIC (Mucor mucedo [28]): 60 µg/mL (≈ 300 µM) |
| COC(=O)/C=C\C(=O)OC [DIMETHYL MALEATE] | inactive | inactive | inactive | 40 µg/mL | 50 µg/mL | 30 µg/mL | 60 µg/mL | inactive |  |  |  |  | inactive | inactive | inactive | inactive | inactive | inactive | inactive | inactive |  |
| CCCCOC(=O)/C=C\C(=O)OCCCC | inactive | inactive | inactive | 8 µg/mL (≈ 35 µM) | 30 µg/mL | 30 µg/mL (≈ 131 µM) | 50 µg/mL | inactive |  |  |  |  | inactive | inactive | inactive | inactive | inactive | inactive | inactive | inactive |  |
| CCCOC(=O)/C=C\C(=O)OCCC | inactive | inactive | inactive | 14 µg/mL (≈ 69.9 µM) | 40 µg/mL | 50 µg/mL (≈ 250 µM) | 60 µg/mL | inactive |  |  |  |  | inactive | inactive | inactive | inactive | inactive | inactive | inactive | inactive |  |
| COC(=O)CC(F)C(Br)C(=O)OC (stereo not drawn) | inactive | inactive | inactive | 16 µg/mL (≈ 62.2 µM) | 18 µg/mL | 16 µg/mL (≈ 62.2 µM) | 40 µg/mL | inactive | 40 µg/mL (≈ 156 µM) | 50 µg/mL | 90 µg/mL (≈ 350 µM) | 90 µg/mL (≈ 350 µM) |  |  |  |  |  |  |  |  | MIC (Mucor mucedo [10]): 60 µg/mL; MIC (Candida albicans [13]): 90 µg/mL; MIC (Candida albicans [15]): 90 µg/mL |
